Screens as filed in PubChem.
Shown are actives, neighbours in structure and some others; about 4.7% of the full set was active somewhere.
MC4R ag barr: MC4R agonists recruiting beta-arrestin, primary screen, cell-based, luminescence, agonist arm of biased-ligand search; Melanocortin receptor 4 (Homo sapiens), P32245; U2OS MC4R beta-arrestin complementation; percent of melanotan II response, DMSO zero; activation, % at 8.9 µM; 360,000 compounds, 0.98% hits; AID 540308, 2011;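 active = activation above a per-plate cutoff, the mean activation of sample wells on that plate plus 3 SD, cut at about 8% in these data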
Target sequence (P32245 whole entry, looked up): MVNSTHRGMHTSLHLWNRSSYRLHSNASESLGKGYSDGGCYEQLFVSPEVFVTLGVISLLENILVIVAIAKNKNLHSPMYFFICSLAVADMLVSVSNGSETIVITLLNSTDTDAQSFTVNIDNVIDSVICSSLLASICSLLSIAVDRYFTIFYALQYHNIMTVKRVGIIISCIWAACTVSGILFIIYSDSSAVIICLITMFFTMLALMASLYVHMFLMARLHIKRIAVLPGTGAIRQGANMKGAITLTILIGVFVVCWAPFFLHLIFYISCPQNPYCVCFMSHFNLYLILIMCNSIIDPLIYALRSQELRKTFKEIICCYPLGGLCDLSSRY
MC4R antagonist: MC4R antagonists of cAMP signaling, primary screen, cell-based, TR-FRET, antagonist arm of biased-ligand search; inhibition, % at 6.5 µM; MC4R-expressing cells, MTII-stimulated cAMP, LANCE TR-FRET; 360,000 compounds, 0.48% hits; Melanocortin receptor 4 (Homo sapiens), P32245;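 active = inhibition above its plate's cutoff, the mean of tested wells on that plate plus 3 SD, cut at about 29% in these data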;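 also: 0% = Melanotan II alone and 100% = Melanotan II plus saturating MCL0020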
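System – human MC4R-expressing U2OS cells · Also added – Melanotan II · Dosing – one concentration, 6.5 µM nominal · Timing – 30-min compound, 1-h challenge, 1-h detection, room temperature · Measured by – Eu-cAMP/anti-cAMP TR-FRET, emission 671 nm · Replicates – singlicate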
AHR act: AHR activators, primary screen, cell-based, luminescence, luciferase reporter, human; AHR-responsive luciferase reporter cells; 320,000 compounds, 2.5% hits; activation, % at 5 µM; in the data active = activation above about 47%;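 also: 0% = vehicle wells and 100% = reference agonist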
GAA850 FXN act: FXN promoter activators, primary screen, cell-based, luciferase luminescence, HEK293 lucGAA850 | HEK293 lucGAA850 FXN promoter luciferase reporter, 24 h; percent of 10 µM SAHA response | 360,000 compounds, 0.56% hits | AID 540364, 2011 | activation, % at 6 µM;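 active = activation above the average of all compounds screened plus 3 SD, cutoff fixed separately per campaign, cut at about 7.5% in these data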;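 also: 0% = DMSO wells and 100% = 10 µM SAHA wells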
m5-HT2A agonist: mouse Htr2a agonists via beta-arrestin recruitment, primary screen, cell-based, luminescence | 5-hydroxytryptamine receptor 2A (Mus musculus), P35363 | CHO-K1 mHTR2A beta-arrestin complementation; percent of 30 µM serotonin response | activation, % at 7.6 µM | 360,000 compounds, 0.66% hits | AID 624169, 2012;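 active = activation above a run cutoff, the mean activation of all tested compounds plus 3 SD, cut at about 14% in these data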;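 also: 0% = plate median of compound wells and 100% = 30 µM serotonin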
AHR act cf: AHR activators, confirmation, cell-based, luminescence, luciferase reporter, human | AID 2845, 2010 | shares compounds with AHR act | activation, % at 9 µM | human cells, AHR-responsive luciferase reporter | 2,300 compounds, 87% hits; in the data active = activation above about 49%;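 also: HepG2 hepatoma cells carrying a DRE-driven firefly luciferase reporter; 0% = vehicle wells and 100% = reference agonist wells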
PXR counter: human PXR activators, counter-screen for AHR activator project, cell-based, luciferase luminescence. shares compounds with AHR act. cell-based PXR reporter. activation, % at 11.6 µM. 2,300 compounds, 88% hits; in the data active = activation above about 11%;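 also: human hepatoma DPX-2 cells expressing full-length human PXR; 0% = DMSO and 100% = reference agonist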
Numbers without * were called inactive; . = no result given.

SMILES	MC4R ag barr	MC4R antagonist	AHR act	GAA850 FXN act	m5-HT2A agonist	AHR act cf	PXR counter
COc1ccc(NC(=O)C(OC(=O)Cn2cnc3c2c(=O)n(C)c(=O)n3C)c2ccccc2)cc1Cl (stereo not given)	-1	11	.	1	-6	.	.
O=C(CN1C(=O)CSc2ncccc21)NCCN1CCOCC1	0	5	-1	0	-6	.	.
CC(C)n1nnnc1C1c2ccccc2C(=O)N1C1CC1 (stereo not given)	.	.	.	.	6	.	.
C[C@@H](NC(=O)[C@@H]1CCCN1C(=O)[C@@H]1CCCN1C(=O)c1cccs1)c1ccccc1	.	.	.	.	3	.	.
O=C(Nc1ccccc1N1CCCCC1)C1CCN(S(=O)(=O)c2ccccc2C(F)(F)F)CC1	2	1	2	-1	-8	.	.
COc1ccc(C(=O)Nc2ccccc2C(=O)N/N=C/c2ccco2)cc1	-4	-4	137*	7	5	100*	29*
O=C(CNC(=O)c1ccccc1Cl)N/N=C/c1ccc2c(c1)OCO2	-2	9	10	-1	0	.	.
Cc1cccc(NC(=O)C2CCCN(c3cnccn3)C2)c1 (stereo not given)	-2	3	88*	-1	-12	70*	32*
COc1cc(/C=N/NC(=O)c2cccnc2)cc2c1OCO2	-3	-6	88*	0	-3	78*	.
Nc1nc2c(s1)CCCCCCCCCC2	5	2	6	3	0	.	.
Cc1cc(C(=O)COC(=O)c2ccc[nH]c2=O)c(C)n1CCc1ccc(F)cc1	-2	-6	41	1	-4	.	.
CCC(=O)N(CCc1ccccc1)Cc1cc2cc3c(cc2[nH]c1=O)OCO3	-2	1	92*	-3	5	93*	54*
Cc1ccc(CN2CCNC(=O)C2CC(=O)N(C)C2CCCCC2)o1 (stereo not given)	0	3	0	0	-3	.	.
Cc1ccc(C)c(NC(=S)c2nc3ccccc3s2)c1	2	5	83*	6	6	135*	14*
O[C@@H]1CN(Cc2cccs2)[C@@H](c2ccc(Cl)cc2)C[C@H]1n1cc(C2CC2)nn1	-1	4	.	2	2	.	.
Cc1cc(C)cc(OC(=O)CCN2C(=O)c3ccccc3C2=O)c1	3	0	7	1	7	.	.
Cn1nccc1C(=O)Nc1ccc2c(c1)OCO2	-1	2	104*	6	6	60*	19*
C=C(C)CNC(=S)N/N=C\c1ccc2c(c1)OCO2	0	6	82*	3	3	64*	67*
O=C(N/N=C/c1cn(Cc2ccccc2)c2ccccc12)c1ccncc1	1	-6	24	-1	-9	.	.
c1ccc(Nc2ncnc3c2oc2ccccc23)cc1	-3	0	29	3	-5	.	.
COc1ccc(/C=C(/NC(=O)c2ccc(Br)o2)C(=O)Nc2cccc(C(=O)O)c2)cc1	0	-4	.	1	2	.	.
NNc1nc2ccc(Cl)cc2s1	0	4	115*	2	1	106*	22*
CN(C)CCCn1c(SCC(=O)Nc2nc(-c3cccc(Br)c3)cs2)nc2ccccc2c1=O	7	8	6	2	-4	.	.
CCn1c(SCC(=O)c2ccc3c(c2)OCCO3)nnc1-c1ccco1	-1	0	13	0	-5	.	.
CCOc1ccc(/C=N/NC(=O)c2ccccc2NC(=O)c2ccc(OC)cc2)cc1	2	-2	106*	4	0	13	31*
COc1ccc([N+](=O)[O-])cc1N/C(=N/S(=O)(=O)c1ccccc1)c1ccccc1	-1	0	113*	4	1	84*	133*
